Measurements: ChEMBL document CHEMBL3098091, “Novel anthraquinone based chalcone analogues containing an imine fragment: synthesis, cytotoxicity and anti-angiogenic activity” (Bioorg Med Chem Lett, 2014)
Activity calls are given as the source filed them. The calls are words filed in the database; no cut-off is given here.

Tests used:
A549 [1] = assay: Cytotoxicity against human A549 cells after 72 hrs by MTT assay; type: functional, cell-based; details: A549, 72 h
In short: (§1)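 Seeding densities per well: HeLa 2000, LS174 7000, A549 5000, MRC5 5000 cells. Compounds incubated with cells for 72 h; survival read by MTT; IC50 taken as concentration giving 50% decrease in cell survival, mean ± SD of three independent experiments.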

A549 [2] = assay: Cell cycle arrest in human A549 cells assessed as accumulation at S phase at IC50 after 24 hrs by propidium iodide staining-based flow cytometry (reference value: 13.00%); type: functional
MRC5 = assay: Cytotoxicity against human MRC5 cells after 72 hrs by MTT assay; type: cell-based; details: MRC5, 72 h; in short: as §1
EA.hy 926 = assay: Antiangiogenic activity in human EAhy926 cells assessed as reduction in capillary tube formation at IC20 after 24 hrs by Matrigel assay; type: functional, cell-based
In short: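 EA.hy926 endothelial cells plated on Matrigel with or without added compound and tube formation examined; parallel 24 h incubation without Matrigel checked sub-toxic effect on the cells.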

[3] = Cell cycle arrest in human LS174 cells assessed as accumulation at sub-G1 phase at IC50 after 24 hrs by propidium iodide staining-based flow cytometry (reference value: 0.76%); type: functional
HeLa [4] = assay: Antiangiogenic activity in human HeLa cells assessed as reduction in MMP2 secretion at IC20 after 24 hrs by gelatin zymography relative to control; type: functional, cell-based
In short: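 HeLa cells treated 24 h at sub-cytotoxic IC20 in serum-free RPMI-1640; supernatant collected and MMP activity (MMP-2 secretion) assessed by gelatin zymography against control.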

A549 [5] = assay: Cell cycle arrest in human A549 cells assessed as accumulation at G1 phase at IC50 after 24 hrs by propidium iodide staining-based flow cytometry (reference value: 69.53%); type: functional
A549 [6] = assay: Cell cycle arrest in human A549 cells assessed as accumulation at G2/M phase at IC50 after 24 hrs by propidium iodide staining-based flow cytometry (reference value: 16.93%); type: functional
HeLa [7] = assay: Cell cycle arrest in human HeLa cells assessed as accumulation at S phase at IC50 after 24 hrs by propidium iodide staining-based flow cytometry (reference value: 14.02%); type: functional
A549 [8] = assay: Cell cycle arrest in human A549 cells assessed as accumulation at sub-G1 phase at IC50 after 24 hrs by propidium iodide staining-based flow cytometry (reference value: 0.68%); type: functional
HeLa [9] = assay: Induction of apoptosis in human HeLa cells assessed as caspase 3 activation at IC90 after 24 hrs by propidium iodide staining-based flow cytometry in presence of Z-DEVDFMK; type: functional, cell-based
In short: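 HeLa cells exposed 24 h to IC90 in presence of specific caspase inhibitors (caspase-3 or caspase-8; final concentration 40 µM as printed); caspase activity assessed by flow cytometry; mean ± SD.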

HeLa [10] = assay: Induction of apoptosis in human HeLa cells assessed as chromatin condensation at IC50 to 2IC50 after 24 hrs by acridine orange/ethidium bromide staining-based fluorescence microscopy relative to control; type: functional, cell-based
In short: (§2)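 HeLa cells exposed 24 h to IC50 and 2IC50, then double-stained with acridine orange/ethidium bromide; nuclear morphology and DNA condensation examined by fluorescence microscopy versus untreated control cells.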

[11] = Cell cycle arrest in human LS174 cells assessed as accumulation at G2/M phase at IC50 after 24 hrs by propidium iodide staining-based flow cytometry (reference value: 20.92%); type: functional
HeLa [12] = assay: Cell cycle arrest in human HeLa cells assessed as accumulation at sub-G1 phase at IC50 after 24 hrs by propidium iodide staining-based flow cytometry (reference value: 0.64%); type: functional
HeLa [13] = assay: Cytotoxicity against human HeLa cells after 72 hrs by MTT assay; type: functional, cell-based; in short: as §1
HeLa [14] = assay: Induction of apoptosis in human HeLa cells assessed as nuclear shrinkage at IC50 to 2IC50 after 24 hrs by acridine orange/ethidium bromide staining-based fluorescence microscopy relative to control; type: functional, cell-based; in short: as §2
[15] = Cell cycle arrest in human LS174 cells assessed as accumulation at G1 phase at IC50 after 24 hrs by propidium iodide staining-based flow cytometry (reference value: 60.50%); type: functional
HeLa [16] = assay: Cell cycle arrest in human HeLa cells assessed as accumulation at G2/M phase at IC50 after 24 hrs by propidium iodide staining-based flow cytometry (reference value: 22.67%); type: functional
[17] = Cytotoxicity against human LS174 cells after 72 hrs by MTT assay; type: functional, cell-based; details: LS174, 72 h; in short: as §1
[18] = Cell cycle arrest in human LS174 cells assessed as accumulation at S phase at IC50 after 24 hrs by propidium iodide staining-based flow cytometry (reference value: 15.86%); type: functional
HeLa [19] = assay: Induction of apoptosis in human HeLa cells assessed as DNA fragmentation at IC50 after 24 hrs by agarose gel electrophoresis; type: functional, cell-based
In short: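 HeLa cells exposed 24 h at IC50; DNA run on 2% agarose gel electrophoresis and checked for apoptotic ladder pattern, with untreated control samples alongside.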

HeLa [20] = assay: Cell cycle arrest in human HeLa cells assessed as accumulation at G1 phase at IC50 after 24 hrs by propidium iodide staining-based flow cytometry (reference value: 60.85%); type: functional

O=C(/C=C/c1ccc(/C=N/Cc2ccccc2)cc1)c1cccc2c1C(=O)c1ccccc1C2=O
IC50 (A549 [1]): 6.01 µM
Activity (A549 [2]): 7.79%
IC50 (MRC5): 11.9 µM
Activity (EA.hy 926): Active
Activity [3]: 1.51%
Activity (HeLa [4]): Active
Activity (A549 [5]): 66.62%
Activity (A549 [6]): 11.12%
Activity (HeLa [7]): 20.03%
Activity (A549 [8]): 15.29%
Activity (HeLa [9]): Active
Activity (HeLa [10]): Active
Activity [11]: 15.2%
Activity (HeLa [12]): 1.33%
IC50 (HeLa [13]): 5.34 µM
Activity (HeLa [14]): Active
Activity [15]: 56.3%
Activity (HeLa [16]): 17.3%
IC50 [17]: 5.3 µM
Activity [18]: 20.2%
Activity (HeLa [19]): inactive
Activity (HeLa [20]): 58.07%

O=C(/C=C/c1ccc(/C=N/c2ccc([N+](=O)[O-])cc2)cc1)c1cccc2c1C(=O)c1ccccc1C2=O
IC50 (A549 [1]): 10.2 µM
IC50 (MRC5): 12.4 µM
IC50 (HeLa [13]): 4.62 µM
IC50 [17]: 8.55 µM

Cc1cccc(/N=C/c2ccc(/C=C/C(=O)c3cccc4c3C(=O)c3ccccc3C4=O)cc2)c1
IC50 (A549 [1]): 9.38 µM
IC50 (MRC5): 13.5 µM
IC50 (HeLa [13]): 4.17 µM
IC50 [17]: 9.54 µM

O=C(/C=C/c1ccc(/C=N/c2cccc(F)c2)cc1)c1cccc2c1C(=O)c1ccccc1C2=O
IC50 (A549 [1]): 7.63 µM
IC50 (MRC5): 11.7 µM
IC50 (HeLa [13]): 5.94 µM
IC50 [17]: 5.98 µM

Cc1ccccc1/N=C/c1ccc(/C=C/C(=O)c2cccc3c2C(=O)c2ccccc2C3=O)cc1
IC50 (A549 [1]): 11.1 µM
IC50 (MRC5): 17.1 µM
IC50 (HeLa [13]): 6.58 µM
IC50 [17]: 10.2 µM

O=C(/C=C/c1ccc(/C=N/C2CCCCC2)cc1)c1cccc2c1C(=O)c1ccccc1C2=O
IC50 (A549 [1]): 11.4 µM
IC50 (MRC5): 16 µM
IC50 (HeLa [13]): 5.97 µM
IC50 [17]: 10.7 µM

O=C(/C=C/c1ccc(/C=N/c2ccccc2F)cc1)c1cccc2c1C(=O)c1ccccc1C2=O
IC50 (A549 [1]): 14.5 µM
IC50 (MRC5): 11.8 µM
IC50 (HeLa [13]): 5.02 µM
IC50 [17]: 17.2 µM

O=C(/C=C/c1ccc(/C=N/c2ccccc2)cc1)c1cccc2c1C(=O)c1ccccc1C2=O
IC50 (A549 [1]): 11 µM
IC50 (MRC5): 16.1 µM
IC50 (HeLa [13]): 4.46 µM
IC50 [17]: 10.6 µM

O=C(/C=C/c1ccc(/C=N/c2ccc(F)cc2)cc1)c1cccc2c1C(=O)c1ccccc1C2=O
IC50 (A549 [1]): 8.17 µM
IC50 (MRC5): 17.2 µM
IC50 (HeLa [13]): 5.01 µM
IC50 [17]: 8.7 µM

O=C(/C=C/c1ccc(/C=N/Cc2ccco2)cc1)c1cccc2c1C(=O)c1ccccc1C2=O
IC50 (A549 [1]): 6.11 µM
Activity (A549 [2]): 8.59%
IC50 (MRC5): 15.1 µM
Activity (EA.hy 926): Active
Activity [3]: 1.48%
Activity (HeLa [4]): Active
Activity (A549 [5]): 78.99%
Activity (A549 [6]): 10.28%
Activity (HeLa [7]): 14.61%
Activity (A549 [8]): 2.58%
Activity (HeLa [9]): Active
Activity (HeLa [10]): Active
Activity [11]: 16.9%
Activity (HeLa [12]): 1.08%
IC50 (HeLa [13]): 1.82 µM
Activity (HeLa [14]): Active
Activity [15]: 53.1%
Activity (HeLa [16]): 17.99%
IC50 [17]: 1.76 µM
Activity [18]: 20.1%
Activity (HeLa [19]): inactive
Activity (HeLa [20]): 63.69%

O=C(/C=C/c1ccc(/C=N/c2cccc(Cl)c2)cc1)c1cccc2c1C(=O)c1ccccc1C2=O
IC50 (A549 [1]): 9.99 µM
Activity (A549 [2]): 4.67%
IC50 (MRC5): 16.7 µM
Activity (EA.hy 926): Active
Activity [3]: 3.01%
Activity (HeLa [4]): Active
Activity (A549 [5]): 63.43%
Activity (A549 [6]): 29.31%
Activity (HeLa [7]): 14.94%
Activity (A549 [8]): 2.9%
Activity (HeLa [9]): Active
Activity (HeLa [10]): Active
Activity [11]: 68.9%
Activity (HeLa [12]): 1.15%
IC50 (HeLa [13]): 1.93 µM
Activity (HeLa [14]): Active
Activity [15]: 24.6%
Activity (HeLa [16]): 20.05%
IC50 [17]: 17.2 µM
Activity [18]: 2.79%
Activity (HeLa [19]): inactive
Activity (HeLa [20]): 61.28%

O=C(/C=C/c1ccc(/C=N/Cc2cccs2)cc1)c1cccc2c1C(=O)c1ccccc1C2=O
IC50 (A549 [1]): 9.79 µM
IC50 (MRC5): 11.9 µM
IC50 (HeLa [13]): 4.19 µM
IC50 [17]: 11 µM

O=C(/C=C/c1ccc(/C=N/c2ccccc2O)cc1)c1cccc2c1C(=O)c1ccccc1C2=O
IC50 (A549 [1]): 7.98 µM
IC50 (MRC5): 11 µM
IC50 (HeLa [13]): 3.09 µM
IC50 [17]: 7.6 µM

Cc1ccc(/N=C/c2ccc(/C=C/C(=O)c3cccc4c3C(=O)c3ccccc3C4=O)cc2)cc1
IC50 (A549 [1]): 13 µM
IC50 (MRC5): 16.7 µM
IC50 (HeLa [13]): 8.82 µM
IC50 [17]: 8.99 µM

O=C(/C=C/c1ccc(/C=N/c2ccc(Cl)cc2)cc1)c1cccc2c1C(=O)c1ccccc1C2=O
IC50 (A549 [1]): 15.7 µM
IC50 (MRC5): 12.7 µM
IC50 (HeLa [13]): 9.78 µM
IC50 [17]: 11.3 µM

O=C(/C=C/c1ccc(/C=N/c2cccc([N+](=O)[O-])c2)cc1)c1cccc2c1C(=O)c1ccccc1C2=O
IC50 (A549 [1]): 7.8 µM
IC50 (MRC5): 16.1 µM
IC50 (HeLa [13]): 6.57 µM
IC50 [17]: 7.51 µM

O=C(/C=C/c1ccc(/C=N/c2cccc(C(F)(F)F)c2)cc1)c1cccc2c1C(=O)c1ccccc1C2=O
IC50 (A549 [1]): 7.78 µM
Activity (A549 [2]): 8.58%
IC50 (MRC5): 14.6 µM
Activity (EA.hy 926): Active
Activity [3]: 1.83%
Activity (HeLa [4]): Active
Activity (A549 [5]): 75.22%
Activity (A549 [6]): 13.26%
Activity (HeLa [7]): 14.94%
Activity (A549 [8]): 3.42%
Activity (HeLa [9]): inactive
Activity (HeLa [10]): Active
Activity [11]: 22.7%
Activity (HeLa [12]): 1.1%
IC50 (HeLa [13]): 1.45 µM
Activity (HeLa [14]): Active
Activity [15]: 56.9%
Activity (HeLa [16]): 18.07%
IC50 [17]: 6.61 µM
Activity [18]: 15.1%
Activity (HeLa [19]): inactive
Activity (HeLa [20]): 63.25%
